In one assay the target is T1, Adenosine receptor A2b (Homo sapiens, UniProt P29275).
T1 sequence (P29275 whole entry): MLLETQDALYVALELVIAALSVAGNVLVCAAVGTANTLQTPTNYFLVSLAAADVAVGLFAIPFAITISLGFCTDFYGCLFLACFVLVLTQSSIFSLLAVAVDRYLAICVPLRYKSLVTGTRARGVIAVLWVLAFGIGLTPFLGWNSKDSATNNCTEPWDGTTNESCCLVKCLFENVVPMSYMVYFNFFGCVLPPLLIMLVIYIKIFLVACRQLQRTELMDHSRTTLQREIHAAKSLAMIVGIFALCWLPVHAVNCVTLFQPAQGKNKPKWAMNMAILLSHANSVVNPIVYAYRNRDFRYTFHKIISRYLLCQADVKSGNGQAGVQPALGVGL
In words: Agonist activity at human adenosine A2B receptor expressed in CHO cell membranes assessed as induction of cAMP accumulation by AlphaScreen assay. It is filed as functional, cell-based. Put shortly: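 Intact hA2B-transfected CHO cells, trypsin-detached, stimulated in HBSS/5 mM HEPES/0.5 mM Ro 20-1724/0.1% BSA with compound alone at 1 nM–1 μM; cAMP read by AlphaScreen kit; EC50 from four separate assays each in triplicate, mean ± SEM.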
In general terms: Changes in cAMP serve as a functional read-out for many G protein-coupled receptors.

The target in assay [1] is T2, Adenosine receptor A1 (Homo sapiens) (UniProt P30542).
T2 sequence (whole entry): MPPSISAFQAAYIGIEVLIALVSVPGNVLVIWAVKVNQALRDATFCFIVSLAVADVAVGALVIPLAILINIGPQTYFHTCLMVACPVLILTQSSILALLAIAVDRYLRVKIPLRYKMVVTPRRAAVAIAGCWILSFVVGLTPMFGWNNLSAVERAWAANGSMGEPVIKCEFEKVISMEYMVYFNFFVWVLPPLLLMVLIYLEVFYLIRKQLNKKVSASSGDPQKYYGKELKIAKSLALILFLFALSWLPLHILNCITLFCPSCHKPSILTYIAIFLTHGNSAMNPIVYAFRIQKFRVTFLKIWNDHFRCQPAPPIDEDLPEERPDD
Briefly: Displacement of [3H]DPCPX from human adenosine A1 receptor expressed in CHO cell membranes at 1 uM after 90 mins by scintillation counting analysis. The essentials:
(§1)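 Hypotonic-lysed (5 mM Tris HCl, 1 mM EDTA, pH 7.4), 40000 g pelleted hA1-CHO membranes, 50 µg protein/100 µl, with 1 nM [3H]DPCPX, 90 min, 25°C, 50 mM Tris HCl pH 7.4; nonspecific with 1 µM DPCPX; GF/B filtration, scintillation. Ki via Cheng–Prusoff, four assays in triplicate; I% at 1 μM.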
(Displacement assays read how much labelled ligand stays bound in the presence of the test substance.)

Assay [2] addresses T3, Adenosine receptor A2a (Homo sapiens, UniProt P29274). Briefly: Displacement of [3H]-ZM241385 from human adenosine A2A receptor expressed in CHO cell membranes after 60 mins by scintillation counting analysis.
The target in the next assay is T4, Adenosine receptor A3 (Homo sapiens, UniProt P0DMS8).
T4 sequence (P0DMS8 whole entry): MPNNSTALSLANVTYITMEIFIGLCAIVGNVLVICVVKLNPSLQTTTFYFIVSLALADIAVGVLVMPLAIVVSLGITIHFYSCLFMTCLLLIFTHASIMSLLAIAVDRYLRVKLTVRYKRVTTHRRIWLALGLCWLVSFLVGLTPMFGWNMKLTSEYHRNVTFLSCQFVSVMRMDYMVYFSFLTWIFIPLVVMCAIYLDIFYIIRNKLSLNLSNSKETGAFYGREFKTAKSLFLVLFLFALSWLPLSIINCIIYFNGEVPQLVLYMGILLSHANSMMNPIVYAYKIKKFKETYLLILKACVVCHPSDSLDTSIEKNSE
Briefly: Displacement of [125I]-ABMECA from human adenosine A3 receptor expressed in CHO cell membranes after 120 mins by scintillation counting analysis. The essentials:
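Membranes of hA3-CHO cells, 50 µg protein/100 µl, incubated 120 min at 4°C with 0.5 nM [125I]AB-MECA in 50 mM Tris HCl pH 7.4, 10 mM MgCl2, 1 mM EDTA; 1 µM AB-MECA for nonspecific; filter separation, counted. Ki by Cheng–Prusoff, four assays in triplicate; I% at 1 μM.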

The target in assay [3] is T5, Adenosine receptor A2b (Homo sapiens) (UniProt P29275).
T5 sequence (whole entry): T1 sequence (P29275 whole entry)
Briefly: Agonist activity at human adenosine A2B receptor expressed in CHO cell membranes assessed as induction of cAMP accumulation at 1 uM by AlphaScreen assay relative to NECA. It is filed as functional, cell-based. The essentials: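 Whole adherent hA2B-transfected CHO cells (DMEM/F12, 10% FCS, G418), trypsin-detached, in HBSS with 5 mM HEPES, 0.5 mM Ro 20-1724, 0.1% BSA; test compound at 1 μM alone; cAMP by AlphaScreen; efficacy expressed relative to NECA 1 μM taken as 100%.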

The target of assay [4] is T3, Adenosine receptor A2a. Briefly: Displacement of [3H]-ZM241385 from human adenosine A2A receptor expressed in CHO cell membranes at 1 uM after 60 mins by scintillation counting analysis.
The target in another assay is T6, Adenosine receptor A1 (Homo sapiens, UniProt P30542).
T6 sequence (P30542 whole entry): T2 sequence (whole entry)
Briefly: Displacement of [3H]DPCPX from human adenosine A1 receptor expressed in CHO cell membranes after 90 mins by scintillation counting analysis. The essentials: as §1

For assay [5], the species on record is Homo sapiens. Briefly: Selectivity index, ratio of Ki for human adenosine A2A receptor to EC50 for human adenosine A2B receptor.
The species named for assay [6] is Homo sapiens. In words: Selectivity index, ratio of Ki for human adenosine A3 receptor to EC50 for human adenosine A2B receptor.
The species entered for assay [7] is Homo sapiens. In words: Selectivity index, ratio of Ki for human adenosine A1 receptor to EC50 for human adenosine A2B receptor.

Molecules are shown by their SMILES.

T3 sequence (P29274 whole entry): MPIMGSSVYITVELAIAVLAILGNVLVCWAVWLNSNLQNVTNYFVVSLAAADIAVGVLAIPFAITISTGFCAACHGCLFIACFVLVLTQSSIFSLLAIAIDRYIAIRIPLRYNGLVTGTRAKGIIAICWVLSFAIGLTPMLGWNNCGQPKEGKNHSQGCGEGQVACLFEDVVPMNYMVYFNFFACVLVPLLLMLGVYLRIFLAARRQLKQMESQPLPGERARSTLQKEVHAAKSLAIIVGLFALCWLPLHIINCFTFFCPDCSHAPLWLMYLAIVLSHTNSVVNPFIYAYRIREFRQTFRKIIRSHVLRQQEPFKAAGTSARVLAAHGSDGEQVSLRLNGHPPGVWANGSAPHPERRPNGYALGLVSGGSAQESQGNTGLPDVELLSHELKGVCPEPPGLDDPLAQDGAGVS

In the case of `CC(=O)Nc1ccc(-c2c(C#N)c(N)nc(SCC(N)=O)c2C#N)cc1`, the EC50 (commonly the concentration giving half of the maximal effect) on Adenosine receptor A2b was found to be 164 nM. In assay [1], the inhibition – broadly, the percentage by which the read-out fell short of the control – was found to be 17%. Besides, the figures for the Ki at Adenosine receptor A2a [2] and on Adenosine receptor A3 were 572 nM and 742 nM, respectively. Further, the Efficacy in assay [3] is 92%.
For `CCOc1ccc(-c2c(C#N)c(N)nc(SCC(=O)NC)c2C#N)cc1`, the EC50 on Adenosine receptor A2b was found to be 211 nM. Further, at Adenosine receptor A2a [4], the inhibition came to 8%. Moreover, the figures for the Ki at Adenosine receptor A1 and on Adenosine receptor A3 were 104 nM and 834 nM, respectively. Besides, the Efficacy in assay [3] is 48%.
As for `N#Cc1c(N)nc(SCc2ncc[nH]2)c(C#N)c1-c1ccc(OCC2CC2)cc1`, the figures for the Selectivity Index in the assay listed under Homo sapiens [5], in the assay listed under Homo sapiens [6] and in the assay filed under Homo sapiens [7] were 80, 50 and 25, respectively. Further, the EC50 at Adenosine receptor A2b was found to be 9.5 nM. Further, the inhibitory constant (Ki) – broadly, a measure of affinity in units of concentration, obtained from inhibition or displacement – at Adenosine receptor A1 is 235 nM; at Adenosine receptor A2a [2], 764 nM; at Adenosine receptor A3 it was 474 nM. Moreover, in assay [3], the Efficacy was determined as 70%.
For `CCOc1ccc(-c2c(C#N)c(N)nc(SCc3ncc[nH]3)c2C#N)cc1`, the EC50 on Adenosine receptor A2b is 11.7 nM. In addition, the Ki was 8.2 nM on Adenosine receptor A1, 221 nM on Adenosine receptor A2a [2] and 85 nM on Adenosine receptor A3. In addition, the Efficacy in [3] amounted to 62%.

Source of the values: ChEMBL document CHEMBL4196073, “The aminopyridine-3,5-dicarbonitrile core for the design of new non-nucleoside-like agonists of the human adenosine A2B receptor” (Eur J Med Chem, 2018).
